Experiments:
Homo sapiens [1] = organism: Homo sapiens; assay: In vitro cytotoxic activity against human colon adenocarcinoma (HT-29).; assay type: functional
Summary of the method: (§1)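 HT29 cells were seeded at 2.5 × 10^4 cells/mL of medium and drug solutions were added. Exposure lasted 144 h. IC50 is the drug concentration inhibiting cell growth by 50%. Assays were run in triplicate.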

[2] = Apparent equilibrium constant for DNA binding (G-C); assay type: ADME
Summary of the method: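 Ethidium displacement at pH 7.0 in buffer of 10 mM Na2HPO4, 10 mM NaH2PO4, 1 mM EDTA with 1.26 μM ethidium bromide and 1 μM CT-DNA, [poly(dA-dT)]2 or [poly(dG-dC)]2. Drug stock (~5 mM in DMSO) added serially. Fluorescence read at 20 °C, excitation 546 nm, emission 595 nm. C50 is the mean of three determinations. Kapp = 1.26/C50 × 10^7.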

MCF7 [3] = assay: Percent growth of breast MCF-7 cell line at compound concentration 10e-6 was determined; assay type: functional, Homo sapiens
Summary of the method: (§2)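 Cells in the NCI panel were exposed for 48 h to 10^-8, 10^-6 and 10^-4 or 10^-5 M drug. Growth is given as percent of untreated control (100%). Negative values are the percent of cells killed relative to the initial cell number.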

MCF7 [4] = assay: Percent growth of breast MCF-7 cell line at compound concentration 10e-8 was determined; assay type: functional, Homo sapiens; summary of the method: as §2
MCF7 [5] = assay: Percent growth of breast MCF-7 cell line at compound concentration 10e-5 was determined; assay type: functional, Homo sapiens; summary of the method: as §2
HCT-116 [6] = assay: Percent growth of colon HCT116 cell line at compound concentration 10e-5 was determined; assay type: functional, Homo sapiens; summary of the method: as §2
HCT-116 [7] = assay: Percent growth of colon HCT116 cell line at compound concentration 10e-6 was determined; assay type: functional, Homo sapiens; summary of the method: as §2
HCT-116 [8] = assay: Percent growth of colon HCT116 cell line at compound concentration 10e-8 was determined; assay type: functional, Homo sapiens; summary of the method: as §2
NCI-H460 [9] = assay: Percent growth of lung-NSC NCI-H460 cell line at compound concentration 10e-5 was determined; assay type: functional, Homo sapiens; summary of the method: as §2
NCI-H460 [10] = assay: Percent growth of lung-NSC NCI-H460 cell line at compound concentration 10e-6 was determined; assay type: functional, Homo sapiens; summary of the method: as §2
RPMI-8226 [11] = assay: Percent growth of leukemia RPMI-8226 cell line at compound concentration 10e-5 was determined; assay type: functional, Homo sapiens; summary of the method: as §2
RPMI-8226 [12] = assay: Percent growth of leukemia RPMI-8226 cell line at compound concentration 10e-6 was determined; assay type: functional, Homo sapiens; summary of the method: as §2
RPMI-8226 [13] = assay: Percent growth of leukemia RPMI-8226 cell line at compound concentration 10e-8 was determined; assay type: functional, Homo sapiens; summary of the method: as §2
NCI-H460 [14] = assay: Percent growth of lung-NSC NCI-H460 cell line at compound concentration 10e-8 was determined; assay type: functional, Homo sapiens; summary of the method: as §2
LOX IMVI [15] = assay: Percent growth of melanoma LOX IMVI cell line at compound concentration 10e-5 was determined; assay type: functional, Homo sapiens; summary of the method: as §2
LOX IMVI [16] = assay: Percent growth of melanoma LOX IMVI cell line at compound concentration 10e-6 was determined; assay type: functional, Homo sapiens; summary of the method: as §2
LOX IMVI [17] = assay: Percent growth of melanoma LOX IMVI cell line at compound concentration 10e-8 was determined; assay type: functional, Homo sapiens; summary of the method: as §2
OVCAR-4 [18] = assay: Percent growth of ovarian OVCAR-4 cell line at compound concentration 10e-5 was determined; assay type: functional, Homo sapiens; summary of the method: as §2
OVCAR-4 [19] = assay: Percent growth of ovarian OVCAR-4 cell line at compound concentration 10e-8 was determined; assay type: functional, Homo sapiens; summary of the method: as §2
786-0 [20] = assay: Percent growth of renal 786-0 cell line at compound concentration 10e-5 was determined; assay type: functional, Homo sapiens; summary of the method: as §2
786-0 [21] = assay: Percent growth of renal 786-0 cell line at compound concentration 10e-6 was determined; assay type: functional, Homo sapiens; summary of the method: as §2
786-0 [22] = assay: Percent growth of renal 786-0 cell line at compound concentration 10e-8 was determined; assay type: functional, Homo sapiens; summary of the method: as §2
DU-145 [23] = assay: Percent growth of prostate DU-145 cell line at compound concentration 10e-5 was determined; assay type: functional, Homo sapiens; summary of the method: as §2
DU-145 [24] = assay: Percent growth of prostate DU-145 cell line at compound concentration 10e-6 was determined; assay type: functional, Homo sapiens; summary of the method: as §2
DU-145 [25] = assay: Percent growth of prostate DU-145 cell line at compound concentration 10e-8 was determined; assay type: functional, Homo sapiens; summary of the method: as §2
SNB-19 [26] = assay: Percent growth of CNS SNB-19 cell line at compound concentration 10e-5 was determined; assay type: functional, Homo sapiens; summary of the method: as §2
SNB-19 [27] = assay: Percent growth of CNS SNB-19 cell line at compound concentration 10e-6 was determined; assay type: functional, Homo sapiens; summary of the method: as §2
SNB-19 [28] = assay: Percent growth of CNS SNB-19 cell line at compound concentration 10e-8 was determined; assay type: functional, Homo sapiens; summary of the method: as §2
OVCAR-4 [29] = assay: Percent growth of ovarian OVCAR-4 cell line at compound concentration 10e-6 was determined; assay type: functional, Homo sapiens; summary of the method: as §2
Homo sapiens [30] = organism: Homo sapiens; assay: In vitro cytotoxic activity against human colon adenocarcinoma (HT-29); assay type: functional; summary of the method: as §1

SMILES: CN(C)CCNC(=O)c1ccc(NCCN(C)C)c2c(O)c3cc(O)ccc3nc12
- IC50 (Homo sapiens [1]): 2000 nM

SMILES: CN(C)CCNC(=O)c1ccc(NCCN(C)CCNc2ccc(C(=O)NCCN(C)C)c3nc4ccccc4cc23)c2cc3ccccc3nc12
- K app [2]: 7.2e+06 M⁻¹
- IC50 (Homo sapiens [1]): 470 nM

SMILES: CN(C)CCNC(=O)c1ccc(NCCN(C)CCNc2ccc(C(=O)NCCN(C)C)c3nc4ccc(O)cc4c(O)c23)c2c(O)c3cc(O)ccc3nc12
- K app [2]: 1.4e+07 M⁻¹
- IC50 (Homo sapiens [1]): > 10000 nM

SMILES: COc1ccc2nc3c(C(=O)NCCN(C)C)ccc(NCCCN(C)CCCNc4ccc(C(=O)NCCN(C)C)c5nc6ccc(OC)cc6c(O)c45)c3c(O)c2c1
- K app [2]: 1.4e+08 M⁻¹
- IC50 (Homo sapiens [1]): 39 nM

SMILES: CN(C)CCNC(=O)c1ccc(NCCN(C)C)c2cc3ccccc3nc12
- K app [2]: 2.3e+08 M⁻¹
- IC50 (Homo sapiens [1]): 7 nM

SMILES: CN(C)CCNC(=O)c1ccc(NCCCN(C)CCCNc2ccc(C(=O)NCCN(C)C)c3nc4ccc([N+](=O)[O-])cc4c(O)c23)c2c(O)c3cc([N+](=O)[O-])ccc3nc12
- K app [2]: 2.3e+08 M⁻¹
- Growth (MCF7 [3]): 0%
- Growth (MCF7 [4]): 26%
- Growth (MCF7 [5]): -86%
- Growth (HCT-116 [6]): -94%
- Growth (HCT-116 [7]): -5%
- Growth (HCT-116 [8]): 31%
- IC50 (Homo sapiens [1]): < 0.1 nM
- Growth (NCI-H460 [9]): -95%
- Growth (NCI-H460 [10]): -31%
- Growth (RPMI-8226 [11]): -58%
- Growth (RPMI-8226 [12]): -44%
- Growth (RPMI-8226 [13]): 12%
- Growth (NCI-H460 [14]): 28%
- Growth (LOX IMVI [15]): -93%
- Growth (LOX IMVI [16]): -40%
- Growth (LOX IMVI [17]): 28%
- Growth (OVCAR-4 [18]): -72%
- Growth (OVCAR-4 [19]): 67%
- Growth (786-0 [20]): -95%
- Growth (786-0 [21]): 6%
- Growth (786-0 [22]): 41%
- Growth (DU-145 [23]): -93%
- Growth (DU-145 [24]): -2%
- Growth (DU-145 [25]): 55%
- Growth (SNB-19 [26]): -96%
- Growth (SNB-19 [27]): -7%
- Growth (SNB-19 [28]): 42%
- Growth (OVCAR-4 [29]): 16%

SMILES: CN(C)CCNC(=O)c1ccc(NCCN(C)C)c2c(=O)c3ccccc3[nH]c12
- IC50 (Homo sapiens [1]): 94 nM

SMILES: COc1ccc2nc3c(C(=O)NCCN(C)C)ccc(NCCN(C)C)c3c(O)c2c1
- IC50 (Homo sapiens [30]): 500 nM

SMILES: CN(C)CCNc1ccc(C(=O)NCCN(C)CCNC(=O)c2ccc(NCCN(C)C)c3c(O)c4ccccc4nc23)c2nc3ccccc3c(O)c12
- IC50 (Homo sapiens [1]): 480 nM

SMILES: CN(C)CCNc1ccc(C(=O)NCCN(C)CCN(C)CCNC(=O)c2ccc(NCCN(C)C)c3c(O)c4ccccc4nc23)c2nc3ccccc3c(O)c12
- IC50 (Homo sapiens [1]): 290 nM

SMILES: CN(C)CCNc1ccc(C(=O)NCCCNC(=O)c2ccc(NCCN(C)C)c3c(O)c4ccccc4nc23)c2nc3ccccc3c(O)c12
- IC50 (Homo sapiens [1]): > 10000 nM

SMILES: CN(CCCNC(=O)c1ccc(Cl)c2c(O)c3ccccc3nc12)CCCNC(=O)c1ccc(Cl)c2c(O)c3ccccc3nc12
- IC50 (Homo sapiens [1]): 340 nM

SMILES: CN(C)CCNc1ccc(C(=O)NCCCN(C)CCCNC(=O)c2ccc(NCCN(C)C)c3c(O)c4cc(O)ccc4nc23)c2nc3ccc(O)cc3c(O)c12
- IC50 (Homo sapiens [1]): 800 nM
